Most compounds without a hit are left out; they make up all but 1.7% or so of the library.
SUMO1-SIM PPI: modulators of human SUMO1-mediated protein-protein interactions. P63165. SUMO1 binding to a labelled peptide, TR-FRET, 1 h. inhibition, % at 20 µM. hit rate 0.33% among 360,000. AID 602429; in the data active = inhibition above about 37%
Target sequence (P63165 whole entry, looked up): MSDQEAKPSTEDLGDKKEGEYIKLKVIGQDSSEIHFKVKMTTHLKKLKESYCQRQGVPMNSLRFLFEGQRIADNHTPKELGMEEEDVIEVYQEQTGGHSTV
LMPTP inh: blocks human LMPTP phosphatase; P24666; recombinant LMPTP-A, OMFP fluorogenic substrate, fluorescence intensity; inhibition, % at 20 µM; hit rate 0.22% among 360,000; AID 651560;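 active = compounds that cut the enzyme signal by at least half of the control window in the single-dose screen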;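 note: plate controls were DMSO wells with enzyme plus substrate for no effect and substrate without enzyme for full effect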
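Test system: LMPTP-A phosphatase enzyme. Amount: LMPTP-A at 0.625 nM final in the reaction. Reagent: OMFP substrate, 400 µM final. Times: 50 min at room temperature. Signal: endpoint fluorescence intensity from OMFP dephosphorylation. Read-out basis: % inhibition. Benchmarks: no-enzyme and uninhibited controls.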
STEP block: STEP (human) phosphatase inhibition; hit rate 0.25% among 360,000; P54829; inhibition, % at 20 µM; recombinant STEP, OMFP fluorogenic substrate, fluorescence;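 active = inhibition at 20 µM, scaled per plate between control wells, above about 37%, limit read from the data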;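 note: 0% = DMSO with enzyme and substrate and 100% = substrate only without enzyme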
Target sequence (P54829 whole entry, looked up): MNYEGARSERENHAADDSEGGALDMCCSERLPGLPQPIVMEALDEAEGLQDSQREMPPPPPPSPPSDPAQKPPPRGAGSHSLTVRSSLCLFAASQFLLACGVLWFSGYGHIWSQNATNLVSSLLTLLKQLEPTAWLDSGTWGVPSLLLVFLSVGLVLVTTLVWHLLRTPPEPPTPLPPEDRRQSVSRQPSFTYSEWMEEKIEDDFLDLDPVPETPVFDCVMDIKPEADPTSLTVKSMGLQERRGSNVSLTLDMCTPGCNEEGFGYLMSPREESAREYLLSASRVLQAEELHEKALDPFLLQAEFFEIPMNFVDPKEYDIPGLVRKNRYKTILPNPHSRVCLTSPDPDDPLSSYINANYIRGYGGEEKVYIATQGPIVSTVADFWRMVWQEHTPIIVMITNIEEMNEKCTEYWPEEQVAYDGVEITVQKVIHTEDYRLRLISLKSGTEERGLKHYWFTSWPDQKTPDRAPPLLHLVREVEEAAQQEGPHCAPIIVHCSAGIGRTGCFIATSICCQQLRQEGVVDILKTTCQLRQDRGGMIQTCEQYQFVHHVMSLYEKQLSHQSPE
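Material: STEP (striatal-enriched tyrosine phosphatase) enzyme, cell-free | Medium: 50 mM Bis-Tris pH 6.0 with 2.5 mM DTT and 0.005% Tween 20 | Read-out: Percent inhibition scaled to no-enzyme and uninhibited-enzyme controls, plate-pattern corrected | Signal: Fluorescence read at 480 nm ex / 540 nm em | Times: 20 min reaction, room temperature, in the dark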
DNMT1 inh: DNMT1 (human) enzyme inhibition; AID 588458; hit rate 0.83% among 360,000; DNMT1 molecular beacon, Hinp1I cleavage, fluorescence; P26358; inhibition (reported as % activation of signal), % at 10 µM; in the data active = inhibition above about 50%
Scp-1 inhibitor: Scp-1 (human) phosphatase inhibition. Recombinant Scp1, phosphopeptide, malachite green phosphate absorbance. inhibition, % at 20 µM. hit rate 0.88% among 340,000. AID 493091;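 active = inhibition above about 50% at 20 µM, limit read from the data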;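 note: plate controls were DMSO wells with enzyme for no effect and wells lacking enzyme for full effect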
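Times: enzyme reaction 45 min at room temperature, colour 5 min, stabilisation 30 min. Material: SCP-1 catalytic fragment, aa 76-261. Medium: Acidic Tris acetate buffer with magnesium and detergent. Signal: colorimetric free-phosphate detection, absorbance 630 nm. Read-out basis: % inhibition of SCP-1 phosphate liberation. Reagent: Phosphorylated 17-residue peptide substrate.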
Scp1 confirm: Scp-1 (human) inhibition, single-dose confirmed | shares compounds with Scp-1 inhibitor | recombinant SCP-1 catalytic domain, phosphate release, malachite green absorbance | inhibition, % at 20 µM | hit rate 61% among 2,500;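 note: plate controls were DMSO with enzyme for no effect and buffer wells lacking enzyme for full effect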
MG interference: interferes with malachite green readout, flagging false Scp-1 hits; apparent inhibition (interference), % at 20 µM; Colorimetric interference counterscreen, malachite green absorbance 630 nm; 2,500 tested, under 10 active; shares compounds with Scp-1 inhibitor;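 note: compounds added after enzyme reaction finished so only phosphate colour detection is probed; plate controls were DMSO wells with completed Scp-1 reaction for no effect and substrate wells lacking enzyme for full effect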
Scp1 DSF: Scp-1 (human) binding by thermal shift. shares compounds with Scp-1 inhibitor. Recombinant SCP1, Sypro Orange thermal shift Tm. thermal shift relative to vanadate control, % at 40 µM. hit rate 25% among 1,500;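 active = substances whose mean melting-temperature shift, as a percentage of the reference inhibitor's shift, reaches about 5.3%, limit read from the data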;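 note: 0% = Tm of DMSO wells and 100% = Tm with sodium orthovanadate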
Active calls of the source: *.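 Rule for the calls, unless noted: active = inhibition of at least 30% at 20 µM; inactive = the rest.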

Screening CC12CCC(C[N+](C)(C)C1)C2(C)C (stereo unspecified) returned SUMO1-SIM PPI -3, LMPTP inh -1, STEP block 0, DNMT1 inh 1, Scp-1 inhibitor 86*, Scp1 confirm 96*, MG interference -5 and Scp1 DSF -5.
`COC(=O)N1CCCCC1c1cc(C(=O)N2CCOCC2)no1` (stereo unspecified) gave SUMO1-SIM PPI -1, LMPTP inh 0, STEP block -2 and DNMT1 inh -1.
Screening Cc1cc(C)n2nc(C(=O)OCC(=O)c3ccccc3)nc2n1 returned SUMO1-SIM PPI 1, LMPTP inh 0, STEP block 2, DNMT1 inh 3, Scp-1 inhibitor 73*, Scp1 confirm -10 and MG interference -21.
`O=C(N/N=C/c1ccccn1)c1cc(-c2ccc(Br)s2)[nH]n1` gave SUMO1-SIM PPI -1, LMPTP inh 1, STEP block 34, DNMT1 inh 34, Scp-1 inhibitor 67*, Scp1 confirm 52*, MG interference -8 and Scp1 DSF -13.
For O=C(CSc1nc(=O)n2ccccc2n1)Nc1ccc2c(c1)OCO2 the results were SUMO1-SIM PPI 3, LMPTP inh -1, STEP block -2, DNMT1 inh -1 and Scp-1 inhibitor -5.
For CC1CC(C)CN(C(=O)COC(=O)/C=C/c2ccco2)C1 (stereo unspecified) the results were SUMO1-SIM PPI -17, LMPTP inh 5, STEP block 15, DNMT1 inh 34, Scp-1 inhibitor 59*, Scp1 confirm 48*, MG interference -18 and Scp1 DSF -20.
Screening CC(=O)c1ccc(NC(=O)CCc2nc3sc4c(c3c(=O)[nH]2)CCCC4)cc1 returned SUMO1-SIM PPI -1, LMPTP inh 8, STEP block 4, DNMT1 inh 17, Scp-1 inhibitor 52*, Scp1 confirm 65*, MG interference -21 and Scp1 DSF 0.
Screening O=C(Nc1cccc(NC(=O)c2cccs2)c1)c1ccc(Br)o1 returned SUMO1-SIM PPI 4, LMPTP inh 0, STEP block 1, DNMT1 inh -1 and Scp-1 inhibitor -6.
For CCOC(=O)c1c(N)sc2c1CCC(CC)C2 (stereo unspecified) the results were SUMO1-SIM PPI -5, LMPTP inh 2, STEP block 1, DNMT1 inh 0 and Scp-1 inhibitor -3.
Screening COc1ccccc1CNC(=O)[C@H](C)NC(=O)C1CCN(C(=O)[C@H](CCSC)NC(=O)OC(C)(C)C)CC1 returned SUMO1-SIM PPI 4, LMPTP inh -1, STEP block -1, DNMT1 inh 4 and Scp-1 inhibitor 4.
`Cc1ccc(NC(=O)COc2ccc(/C=N/NC(=O)CSCc3ccccc3)cc2)cc1` gave SUMO1-SIM PPI 0, LMPTP inh 0, STEP block -1, DNMT1 inh 2, Scp-1 inhibitor 85*, Scp1 confirm 70*, MG interference -14 and Scp1 DSF -5.
For O=c1[nH]n2c(=O)c3c([nH]c2c1N=Nc1cccc(Cl)c1)CCCC3 the results were SUMO1-SIM PPI 5, LMPTP inh 5, STEP block 4, DNMT1 inh 0, Scp-1 inhibitor 95*, Scp1 confirm 46*, MG interference -18 and Scp1 DSF 30*.
O=C(Nc1cccc(S(=O)(=O)N2CCCCCC2)c1)C1CCN(C(=O)c2ccc(F)cc2)CC1 was read as SUMO1-SIM PPI 3, LMPTP inh 1, STEP block -3, DNMT1 inh -1 and Scp-1 inhibitor -12.
O=C(CCCC(=O)Nc1cccc(Br)c1)N/N=C/c1cc([N+](=O)[O-])ccc1O was read as SUMO1-SIM PPI -21, LMPTP inh 2, STEP block -2, DNMT1 inh 1, Scp-1 inhibitor 56*, Scp1 confirm 67*, MG interference -10 and Scp1 DSF 7.4*.
Screening NNC(=O)C(=O)Nc1ccc(O)cc1 returned SUMO1-SIM PPI -1, LMPTP inh 0, STEP block -2, DNMT1 inh 0 and Scp-1 inhibitor -2.
For Cc1ccc(S(=O)(=O)N2CCC(C(=O)Nc3ccncc3)CC2)cc1 the results were SUMO1-SIM PPI 3, LMPTP inh 1, STEP block -2, DNMT1 inh -3 and Scp-1 inhibitor -1.
`CNc1ccccc1C(=O)OCC(=O)N1CCN(c2ccc(OC)cc2)CC1` gave SUMO1-SIM PPI -1, LMPTP inh 1, STEP block 3, DNMT1 inh 0, Scp-1 inhibitor 66*, Scp1 confirm -1 and MG interference -7.
`CCC(=O)N1CCC1(C)C(=O)NCc1ccccc1SC` (stereo unspecified) gave SUMO1-SIM PPI -4, LMPTP inh -1, STEP block 1 and DNMT1 inh 3.
COc1ccc2[nH]c3nc(SCC(=O)NNC(=O)c4ccc(OC)c(OC)c4)nnc3c2c1 was read as SUMO1-SIM PPI -4, LMPTP inh 1, STEP block 6, DNMT1 inh -3 and Scp-1 inhibitor 4.
Screening N=c1nc2n(cc1F)C1OC(CO)C(O)C1O2 (stereo unspecified) returned SUMO1-SIM PPI 2, LMPTP inh 1, STEP block -2, DNMT1 inh -1, Scp-1 inhibitor 72*, Scp1 confirm -1 and MG interference -7.
COc1ccc(CNC(=O)c2nnn(Cc3ccc(OC)cc3)c2N)cc1 was read as SUMO1-SIM PPI 7, LMPTP inh 0, STEP block 0, DNMT1 inh 0 and Scp-1 inhibitor -8.
`COc1ccc(/C=N/NC(=O)CCCOc2ccc(Cl)cc2Cl)cc1[N+](=O)[O-]` gave SUMO1-SIM PPI -2, LMPTP inh 3, STEP block 1, DNMT1 inh -15 and Scp-1 inhibitor -4.
For CC[n+]1c(C)sc2c(C)cc(C)cc21 the results were SUMO1-SIM PPI 2, LMPTP inh -2, STEP block -4, DNMT1 inh -1 and Scp-1 inhibitor 0.
